In ChEMBL document CHEMBL1255440, “An antimicrobial peptide that targets DNA repair intermediates in vitro inhibits Salmonella growth within murine macrophages” (Antimicrob Agents Chemother, 2010):
Calls of active or inactive are those of the source. No cut-off for these calls is given here.

Legend:
Salmonella typhimurium [1] = test: Antibacterial activity against 10 MOI Salmonella enterica subsp. enterica serovar Typhimurium G785 transfected with SOS-inducible beta-galactosidase reporter infected in mouse J774A1 cells assessed as bacterial number at 50 uM after 24 hrs postinfection; assay type: functional, J774.A1
Summary of the method: (§1)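 J774A.1 cells infected at MOI 10 with sulA promoter-lacZ reporter strain G785 using the gentamicin-protection protocol, treated with peptide (DMSO vehicle controls) plus 15 μg/ml gentamicin for 4 or 24 h. Released bacteria were plated for colony counts in parallel, and were incubated with 33 μM C12FDG (with 0.2 mM EDTA) in LB for 2 h at 37°C. Flow cytometry gave % fluorescein-positive among LPS-antibody-positive particles; Wilcoxon exact test.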

J774.A1 [2] = test: Drug uptake in mouse J774A1 cells assessed as total peptide concentration at 50 uM after 5 hrs at 37 degC by HPLC analysis; assay type: ADME, cell-based; conditions: j774.a1, 5 h
Summary of the method: (§2)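 J774A.1 cells were seeded at 300,000 per well and allowed to adhere for 24 h at 37°C in 5% CO2. Medium was replaced with DMEM containing unlabeled peptide, and cells were held at 37°C or 4°C. After three washes in ice-cold PBS, cells were lysed in NP-40 buffer and debris spun out. Reverse-phase HPLC was read at 280 nm. Peaks at 17.5 and 17.75 min were integrated against a standard curve. Intracellular mM was calculated from 300,000 cells at 1 pl each, using monomer mass.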

Salmonella typhimurium [3] = test: Antibacterial activity against 1 MOI Salmonella enterica subsp. enterica serovar Typhimurium infected in mouse J774A1 cells assessed as reduction in bacterial growth at 50 uM after 24 hrs; assay type: functional, J774.A1; design: scale not given: the % may be the effect or the level left
Summary of the method: (§3)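 J774A.1 cells or thioglycolate-elicited BALB/c peritoneal macrophages seeded at 200,000/well, overnight 37°C 5% CO2; infected with GFP strain SDT1416, 1 h invasion, washed, 1 h in DMEM with 15 μg/ml gentamicin. Then fresh DMEM plus 15 μg/ml gentamicin with or without peptide (DMSO vehicle) for 24 h at 37°C; macrophages lysed with 1% Triton X-100, plated on LB agar for CFU.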

[4] = Cytotoxicity against mouse peritoneal macrophages assessed as live cells at 100 uM by calcein AM assay; assay type: cell-based, Peritoneal macrophage cell; conditions: read-out: Activity
Summary of the method: (§4)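 Cells seeded at 300,000/well and allowed to adhere, then given fresh DMEM with or without peptide for 24 h. Cells trypsinized, stained with a mammalian Live/Dead viability/cytotoxicity kit and analyzed by flow cytometry. Wilcoxon exact test.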

J774.A1 [5] = test: Drug uptake in mouse J774A.1 cells assessed as total peptide concentration at 150 uM after 24 hrs at 4 degC by HPLC analysis; conditions: J774A.1, 24 h
Salmonella typhimurium [6] = test: Antibacterial activity against 10 MOI Salmonella enterica subsp. enterica serovar Typhimurium G785 transfected with SOS-inducible beta-galactosidase reporter infected in mouse J774A1 cells assessed as bacterial number at 150 uM after 24 hrs postinfection; assay type: functional, J774.A1; summary of the method: as §1
Salmonella typhimurium [7] = test: Antibacterial activity against 1 MOI Salmonella enterica subsp. enterica serovar Typhimurium infected in mouse J774A1 cells assessed as reduction in bacterial growth after 24 hrs; assay type: functional, organism-based; conditions: J774.A1; summary of the method: as §3
Salmonella typhimurium [8] = test: Antibacterial activity against 1 MOI Salmonella enterica subsp. enterica serovar Typhimurium infected in mouse J774A1 cells assessed as reduction in bacterial growth at 2.5 times MIC; assay type: functional, organism-based; conditions: J774.A1; summary of the method: as §3
J774.A1 [9] = test: Drug uptake in mouse J774A1 cells assessed as total peptide concentration at 50 uM after 5 hrs at 4 degC by HPLC analysis; assay type: ADME, cell-based; conditions: j774.a1, 5 h; summary of the method: as §2
J774.A1 [10] = test: Drug uptake in mouse J774A1 cells assessed as total peptide concentration at 150 uM after 24 hrs at 37 degC by HPLC analysis; assay type: ADME, cell-based; conditions: j774.a1, 24 h
Summary of the method: (§5)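 J774A.1 cells were incubated with unlabeled peptide for 5 or 24 h at 37°C or 4°C, washed in ice-cold PBS and lysed with NP-40 buffer. Lysates were run on reverse-phase HPLC with an acetonitrile/0.1% TFA gradient and A280 fractions. Monomer (~17.5 min) and dimer (~17.75 min) peak areas were compared against a standard curve. Intracellular mM was calculated using 300,000 cells and 1 pl/cell, with concentration expressed as monomer mass.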

J774.A1 [11] = test: Drug uptake in mouse J774A1 cells assessed as dimer to monomer peptide ratio at 50 uM after 5 hrs at 4 degC by HPLC analysis; assay type: ADME, cell-based; conditions: j774.a1, 5 h; summary of the method: as §5
Salmonella typhimurium [12] = test: Antibacterial activity against 10 MOI Salmonella enterica subsp. enterica serovar Typhimurium G785 transfected with SOS-inducible beta-galactosidase reporter infected in mouse J774A1 cells assessed as SOS induction at 50 uM after 4 hrs postinfection; assay type: functional, J774.A1; summary of the method: as §1
Salmonella typhimurium [13] = test: Antibacterial activity against 10 MOI Salmonella enterica subsp. enterica serovar Typhimurium G785 transfected with SOS-inducible beta-galactosidase reporter infected in mouse J774A1 cells assessed as bacterial number at 100 uM after 4 hrs postinfection; assay type: functional, J774.A1; summary of the method: as §1
J774.A1 [14] = test: Drug uptake in mouse J774A1 cells assessed as total peptide concentration at 100 uM after 5 hrs at 4 degC by HPLC analysis; assay type: ADME, cell-based; conditions: j774.a1, 5 h; summary of the method: as §5
[15] = Drug uptake in mouse peritoneal macrophages assessed as dimer to monomer peptide ratio at 100 uM after 24 hrs at 37 degC by HPLC analysis; assay type: ADME, cell-based; conditions: peritoneal macrophage cell
Summary of the method: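 Macrophages were elicited in 8–12-week-old female BALB/c mice with 4% thioglycolate i.p. and harvested by lavage 4 days later. Cells were seeded at 300,000 per well for 24 h, then given unlabeled peptide in DMEM for 24 h at 37°C. Lysates were run on reverse-phase HPLC at A280. Monomer (17.5 min) and dimer (17.75 min) peak areas were compared with a standard curve. Concentration assumed 1 pl per cell; values are means of three determinations.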

J774.A1 [16] = test: Drug uptake in mouse J774A.1 cells assessed as total peptide concentration at 50 uM after 24 hrs at 4 degC by HPLC analysis; conditions: J774A.1, 24 h
Salmonella typhimurium [17] = test: Antibacterial activity against 10 MOI Salmonella enterica subsp. enterica serovar Typhimurium G785 transfected with SOS-inducible beta-galactosidase reporter infected in mouse J774A1 cells assessed as bacterial number at 150 uM after 4 hrs postinfection; assay type: functional, J774.A1; summary of the method: as §1
Salmonella typhimurium [18] = test: Antibacterial activity against 10 MOI Salmonella enterica subsp. enterica serovar Typhimurium G785 transfected with SOS-inducible beta-galactosidase reporter infected in mouse J774A1 cells assessed as SOS induction at 50 uM after 24 hrs postinfection; assay type: functional, J774.A1; summary of the method: as §1
J774.A1 [19] = test: Drug uptake in mouse J774A1 cells assessed as dimer to monomer peptide ratio at 50 uM after 24 hrs at 37 degC by HPLC analysis; assay type: ADME, cell-based; conditions: j774.a1, 24 h; summary of the method: as §5
[20] = Cytotoxicity against mouse peritoneal macrophages assessed as live cells at 50 uM by calcein AM assay; assay type: cell-based, Peritoneal macrophage cell; conditions: read-out: Activity; summary of the method: as §4
J774.A1 [21] = test: Drug uptake in mouse J774A1 cells assessed as total peptide concentration at 150 uM after 5 hrs at 37 degC by HPLC analysis; assay type: ADME, cell-based; conditions: j774.a1, 5 h; summary of the method: as §2
[22] = Cytotoxicity against mouse J774A1 cells assessed as live cells at 50 uM by calcein AM assay; assay type: cell-based, J774.A1; conditions: read-out: Activity; summary of the method: as §4
J774.A1 [23] = test: Drug uptake in mouse J774A1 cells assessed as dimer to monomer peptide ratio at 150 uM after 24 hrs at 37 degC by HPLC analysis; assay type: ADME, cell-based; conditions: j774.a1, 24 h; summary of the method: as §5
J774.A1 [24] = test: Drug uptake in mouse J774A1 cells assessed as total peptide concentration at 100 uM after 24 hrs at 37 degC by HPLC analysis; assay type: ADME, cell-based; conditions: j774.a1, 24 h; summary of the method: as §5

Question: Which Activity (Salmonella typhimurium [1]) does the source give for `N=C(N)NCCC[C@@H](NC(=O)[C@@H](CS)NC(=O)[C@@H](Cc1ccc(O)cc1)NC(=O)[C@@H](Cc1c[nH]c2ccccc12)NC(=O)[C@@H](CCCNC(=N)N)NC(=O)[C@H](N)Cc1c[nH]c2ccccc12)C(=O)O` here?
Answer: Its Activity is 45.2%.

Question: And the Drug uptake (J774.A1 [2])?
Answer: Its Drug uptake is 0.9 mM.

Question: And the Activity (Salmonella typhimurium [3])?
Answer: The Activity was 68.5%.

Question: And the viability at 100 µM [4]?
Answer: The viability at 100 µM was 94.4%.

Question: And the Drug uptake (J774.A1 [5])?
Answer: The Drug uptake was 47.7 mM.

Question: And the Activity (Salmonella typhimurium [6])?
Answer: The Activity was 1.9%.

Question: What about the Activity (Salmonella typhimurium [7]) of the same compound?
Answer: The Activity was “Dose-dependent effect”.

Question: And the Activity (Salmonella typhimurium [8])?
Answer: The Activity was “Active”.

Question: What about the Drug uptake (J774.A1 [9]) of the same compound?
Answer: The Drug uptake was 1.2 mM.

Question: And the Drug uptake (J774.A1 [10])?
Answer: The Drug uptake was 30.1 mM.

Question: What about the Ratio (J774.A1 [11]) of the same compound?
Answer: The Ratio was 2.3.

Question: And the Activity (Salmonella typhimurium [12])?
Answer: The Activity was 0.3%.

Question: What about the Activity (Salmonella typhimurium [13]) of the same compound?
Answer: The Activity was 19%.

Question: What about the Drug uptake (J774.A1 [14]) of the same compound?
Answer: Its Drug uptake is 7.7 mM.

Question: And the Ratio [15]?
Answer: Its Ratio is 0.7.

Question: And the Drug uptake (J774.A1 [16])?
Answer: The Drug uptake was 10.1 mM.

Question: And the Activity (Salmonella typhimurium [17])?
Answer: The Activity was 3%.

Question: And the Activity (Salmonella typhimurium [18])?
Answer: The Activity was 0.4%.

Question: And the Ratio (J774.A1 [19])?
Answer: Its Ratio is 1.7.

Question: And the viability at 50 µM [20]?
Answer: The viability at 50 µM was 94.2%.

Question: What about the Drug uptake (J774.A1 [21]) of the same compound?
Answer: Its Drug uptake is 28.9 mM.

Question: What about the viability at 50 µM [22] of the same compound?
Answer: Its viability at 50 µM is 93%.

Question: What about the Ratio (J774.A1 [23]) of the same compound?
Answer: The Ratio was 12.5.

Question: And the Drug uptake (J774.A1 [24])?
Answer: Its Drug uptake is 16.9 mM.
